Here are results for one compound from ChEMBL document CHEMBL4312019, “Design, synthesis, and evaluation of compounds capable of reducing Pseudomonas aeruginosa virulence” (Eur J Med Chem, 2020).

Converted amounts (≈) assume the structure as drawn. The source made the active and inactive calls. The rule behind the calls is not given here.

The target in assay [1] is Sodium-dependent noradrenaline transporter (Homo sapiens) (UniProt P23975). As to the kind of experiment: Displacement of [3H]-Nisoxetine from human recombinant NET receptor expressed in stable HEK cells incubated for 90 mins by microbeta scintillation counting method. Format: cell-based.
Sequence of Sodium-dependent noradrenaline transporter (Homo sapiens) (P23975 whole entry): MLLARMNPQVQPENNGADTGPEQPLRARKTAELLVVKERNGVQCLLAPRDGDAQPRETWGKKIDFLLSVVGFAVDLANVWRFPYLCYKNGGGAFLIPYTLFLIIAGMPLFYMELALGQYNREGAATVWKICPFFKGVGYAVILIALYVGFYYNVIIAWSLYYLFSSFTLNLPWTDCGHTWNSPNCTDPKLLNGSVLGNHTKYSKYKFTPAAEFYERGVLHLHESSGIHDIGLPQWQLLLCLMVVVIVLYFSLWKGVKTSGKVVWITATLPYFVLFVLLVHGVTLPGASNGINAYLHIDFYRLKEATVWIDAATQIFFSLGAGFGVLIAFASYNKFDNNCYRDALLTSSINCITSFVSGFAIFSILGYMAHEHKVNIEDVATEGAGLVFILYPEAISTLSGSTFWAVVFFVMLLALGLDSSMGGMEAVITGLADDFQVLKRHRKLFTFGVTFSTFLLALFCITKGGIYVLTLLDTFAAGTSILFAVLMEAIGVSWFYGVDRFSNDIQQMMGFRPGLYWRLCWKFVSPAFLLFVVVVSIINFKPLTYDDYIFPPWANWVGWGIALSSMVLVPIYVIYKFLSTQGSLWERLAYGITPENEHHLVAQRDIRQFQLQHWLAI
In assay [2] the target is Beta-2 adrenergic receptor (Homo sapiens) (UniProt P07550). The assay can be described thus: Displacement of [125I]-CGP12177 from recombinant human beta2 adrenergic receptor expressed in HEK Flp-In cells measured after 90 mins by microbeta scintillation counting method. Format: cell-based. On the technique in general: Displacement assays read how much labelled ligand stays bound in the presence of the test substance.
Sequence of Beta-2 adrenergic receptor (Homo sapiens) (P07550 whole entry, looked up): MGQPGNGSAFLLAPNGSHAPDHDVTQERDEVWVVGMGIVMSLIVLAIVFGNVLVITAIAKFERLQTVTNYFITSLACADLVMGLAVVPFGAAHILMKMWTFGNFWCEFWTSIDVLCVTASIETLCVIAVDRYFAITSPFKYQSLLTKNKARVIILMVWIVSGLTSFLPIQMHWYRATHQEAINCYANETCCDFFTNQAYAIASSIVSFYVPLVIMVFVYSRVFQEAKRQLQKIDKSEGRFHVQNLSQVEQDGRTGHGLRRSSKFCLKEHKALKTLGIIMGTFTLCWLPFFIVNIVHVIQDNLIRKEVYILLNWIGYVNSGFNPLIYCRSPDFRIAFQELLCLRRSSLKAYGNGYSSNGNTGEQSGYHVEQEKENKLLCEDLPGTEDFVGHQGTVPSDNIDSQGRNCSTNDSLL

The target of assay [3] is Mu-type opioid receptor (Homo sapiens) (UniProt P35372). The assay can be described thus: Displacement of [3H]-DAMGO from human recombinant MOR receptor expressed in stable HEK cells incubated for 90 mins by microbeta scintillation counting method. Format: cell-based.
Sequence of Mu-type opioid receptor (Homo sapiens) (P35372 whole entry): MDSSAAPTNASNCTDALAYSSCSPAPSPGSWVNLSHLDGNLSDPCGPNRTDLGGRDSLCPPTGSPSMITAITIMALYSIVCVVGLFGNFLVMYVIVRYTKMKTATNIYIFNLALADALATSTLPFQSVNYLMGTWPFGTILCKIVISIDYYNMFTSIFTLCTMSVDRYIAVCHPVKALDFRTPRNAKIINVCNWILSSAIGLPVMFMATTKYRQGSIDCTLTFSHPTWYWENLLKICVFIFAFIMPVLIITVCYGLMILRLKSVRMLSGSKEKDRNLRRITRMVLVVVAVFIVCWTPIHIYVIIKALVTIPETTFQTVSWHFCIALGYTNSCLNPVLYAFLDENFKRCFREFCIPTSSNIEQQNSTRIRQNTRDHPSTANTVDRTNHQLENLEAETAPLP
Assay [4] addresses D(1A) dopamine receptor (Homo sapiens) (UniProt P21728). As to the kind of experiment: Displacement of [3H]-SCH23390 from human recombinant dopamine D1 receptor expressed in HEKT cells incubated for 90 mins by microbeta scintillation counting method. Format: cell-based.
Assay [5] deals with Sodium-dependent serotonin transporter (Homo sapiens) (UniProt P31645). The assay can be described thus: Displacement of [3H]-citalopram from recombinant human SERT expressed in HEK cell membranes at 10 uM incubated for 90 mins by scintillation counting method. Put shortly:
(§1)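 Primary radioligand binding screen run by the NIMH Psychoactive Drug Screening Program, with one test level of 10 μM. The read-out was inhibition of radioligand binding at each receptor.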

Assay [6] deals with Beta-1 adrenergic receptor (Homo sapiens) (UniProt P08588). As to the kind of experiment: Displacement of [125I]-pindolol from recombinant human beta1 adrenergic receptor expressed in CHO Flp-In cells incubated for 90 mins by microbeta scintillation counting method. Format: cell-based.
Sequence of Beta-1 adrenergic receptor (Homo sapiens) (P08588 whole entry, looked up): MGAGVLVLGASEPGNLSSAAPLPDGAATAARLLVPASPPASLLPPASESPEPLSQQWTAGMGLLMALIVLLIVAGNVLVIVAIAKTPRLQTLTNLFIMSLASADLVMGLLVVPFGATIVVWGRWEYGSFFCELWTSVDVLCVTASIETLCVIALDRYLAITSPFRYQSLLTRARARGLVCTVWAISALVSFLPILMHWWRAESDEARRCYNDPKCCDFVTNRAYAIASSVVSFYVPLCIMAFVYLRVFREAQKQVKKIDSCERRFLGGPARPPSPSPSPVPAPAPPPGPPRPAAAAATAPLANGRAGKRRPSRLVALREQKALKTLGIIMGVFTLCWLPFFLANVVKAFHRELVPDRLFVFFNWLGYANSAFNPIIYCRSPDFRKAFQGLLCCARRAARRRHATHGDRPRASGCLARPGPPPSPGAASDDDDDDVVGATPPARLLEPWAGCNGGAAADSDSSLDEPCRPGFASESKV
Another assay has as its system NIH3T3. As to the kind of experiment: Cytotoxicity against mouse NIH/3T3 cells measured after 72 hrs by MTT assay. Format: cell-based. The note with it: NIH3T3, 72 h. In general terms: Tetrazolium assays rely on reduction of a dye to a coloured formazan, in cell work by metabolically active cells.
Assay [7] has as its target Alpha-1B adrenergic receptor (Homo sapiens) (UniProt P35368). The assay can be described thus: Displacement of [3H]-8-OH-DPAT from human recombinant alpha1B adrenergic receptor expressed in HEKT cells at 10 uM incubated for 90 mins by microbeta scintillation counting method. Format: cell-based. Put shortly: as §1
Assay [8] deals with D(2) dopamine receptor (Homo sapiens) (UniProt P14416). As to the kind of experiment: Displacement of [3H]-N-methylspiperone from human recombinant dopamine D2 receptor expressed in stable fibroblast cells incubated for 90 mins by microbeta scintillation counting method. Format: cell-based.
Sequence of D(2) dopamine receptor (Homo sapiens) (P14416 whole entry): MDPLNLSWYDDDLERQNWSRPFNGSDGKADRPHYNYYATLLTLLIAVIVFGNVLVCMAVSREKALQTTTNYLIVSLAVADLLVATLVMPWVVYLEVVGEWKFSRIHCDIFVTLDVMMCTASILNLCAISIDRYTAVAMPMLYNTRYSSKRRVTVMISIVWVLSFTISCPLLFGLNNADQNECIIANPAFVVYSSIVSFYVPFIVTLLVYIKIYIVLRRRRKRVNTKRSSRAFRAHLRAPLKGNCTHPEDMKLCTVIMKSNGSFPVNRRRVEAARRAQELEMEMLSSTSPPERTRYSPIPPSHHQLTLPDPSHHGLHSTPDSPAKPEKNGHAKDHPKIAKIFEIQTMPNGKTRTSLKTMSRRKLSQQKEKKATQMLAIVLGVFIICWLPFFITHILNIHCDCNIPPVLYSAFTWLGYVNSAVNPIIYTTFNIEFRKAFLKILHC
The target in assay [9] is 5-hydroxytryptamine receptor 1E (Homo sapiens) (UniProt P28566). The assay can be described thus: Displacement of [3H]-5-HT from human recombinant 5HT1E receptor expressed in stable HEK cells at 10 uM incubated for 90 mins by microbeta scintillation counting method. Format: cell-based. The method in brief: as §1
Sequence of 5-hydroxytryptamine receptor 1E (Homo sapiens) (P28566 whole entry): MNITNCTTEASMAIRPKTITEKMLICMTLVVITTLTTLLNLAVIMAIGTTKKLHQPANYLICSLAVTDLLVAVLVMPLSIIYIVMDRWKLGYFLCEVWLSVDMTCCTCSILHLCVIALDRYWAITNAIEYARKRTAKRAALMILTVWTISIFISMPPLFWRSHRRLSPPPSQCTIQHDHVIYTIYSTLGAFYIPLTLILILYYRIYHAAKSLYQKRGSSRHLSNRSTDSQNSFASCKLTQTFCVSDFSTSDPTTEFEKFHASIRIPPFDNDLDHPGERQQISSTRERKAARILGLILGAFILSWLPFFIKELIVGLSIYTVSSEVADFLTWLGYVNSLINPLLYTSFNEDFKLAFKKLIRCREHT
The species named for another assay is Rattus norvegicus. As to the kind of experiment: Displacement of [3H]-Flunitrazepam from BZP receptor in rat brain at 10 uM incubated for 90 mins by microbeta scintillation counting method. Format: tissue-based. Put shortly: as §1
Assay [10] concerns the target 5-hydroxytryptamine receptor 2A (Homo sapiens) (UniProt P28223). The assay can be described thus: Displacement of [3H]-ketanserin from human recombinant 5HT2A receptor expressed in HEKT cells at 10 uM incubated for 90 mins by microbeta scintillation counting method. Format: cell-based. The method in brief: as §1
Assay [11] has as its target Sigma intracellular receptor 2 (Homo sapiens) (UniProt Q5BJF2). As to the kind of experiment: Displacement of [3H]-[…] from human recombinant sigma2 receptor expressed in HEKT cells incubated for 90 mins by microbeta scintillation counting method. Format: cell-based.

Sequence of 5-hydroxytryptamine receptor 2A (Homo sapiens) (P28223 whole entry): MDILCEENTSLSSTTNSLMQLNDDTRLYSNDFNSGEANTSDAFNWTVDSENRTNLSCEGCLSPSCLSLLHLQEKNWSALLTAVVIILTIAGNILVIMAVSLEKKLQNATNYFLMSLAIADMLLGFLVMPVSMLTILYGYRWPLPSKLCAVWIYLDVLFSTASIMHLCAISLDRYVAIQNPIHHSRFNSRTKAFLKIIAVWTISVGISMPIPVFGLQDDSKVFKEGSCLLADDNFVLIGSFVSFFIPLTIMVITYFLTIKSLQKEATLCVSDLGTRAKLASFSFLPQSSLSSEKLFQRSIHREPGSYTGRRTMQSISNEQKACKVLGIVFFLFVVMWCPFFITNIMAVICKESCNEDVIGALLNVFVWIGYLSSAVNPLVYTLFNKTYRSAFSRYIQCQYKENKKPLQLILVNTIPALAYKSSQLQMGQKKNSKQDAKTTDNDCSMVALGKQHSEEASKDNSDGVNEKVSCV
Sequence of Alpha-1B adrenergic receptor (Homo sapiens) (P35368 whole entry): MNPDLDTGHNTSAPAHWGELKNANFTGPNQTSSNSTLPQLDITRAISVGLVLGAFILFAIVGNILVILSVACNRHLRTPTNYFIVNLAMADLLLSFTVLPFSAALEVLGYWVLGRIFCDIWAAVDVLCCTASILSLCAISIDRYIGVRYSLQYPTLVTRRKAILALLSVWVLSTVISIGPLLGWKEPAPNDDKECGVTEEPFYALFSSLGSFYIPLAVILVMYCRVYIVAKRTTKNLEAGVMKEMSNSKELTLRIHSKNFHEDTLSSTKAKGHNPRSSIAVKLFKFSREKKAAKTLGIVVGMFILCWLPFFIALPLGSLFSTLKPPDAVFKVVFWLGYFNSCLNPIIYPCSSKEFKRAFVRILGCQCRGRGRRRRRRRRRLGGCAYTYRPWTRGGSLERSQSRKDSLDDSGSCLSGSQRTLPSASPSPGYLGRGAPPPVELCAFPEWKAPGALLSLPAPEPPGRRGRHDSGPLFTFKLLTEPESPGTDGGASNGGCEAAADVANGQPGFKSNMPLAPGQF
Sequence of Sodium-dependent serotonin transporter (Homo sapiens) (P31645 whole entry, looked up): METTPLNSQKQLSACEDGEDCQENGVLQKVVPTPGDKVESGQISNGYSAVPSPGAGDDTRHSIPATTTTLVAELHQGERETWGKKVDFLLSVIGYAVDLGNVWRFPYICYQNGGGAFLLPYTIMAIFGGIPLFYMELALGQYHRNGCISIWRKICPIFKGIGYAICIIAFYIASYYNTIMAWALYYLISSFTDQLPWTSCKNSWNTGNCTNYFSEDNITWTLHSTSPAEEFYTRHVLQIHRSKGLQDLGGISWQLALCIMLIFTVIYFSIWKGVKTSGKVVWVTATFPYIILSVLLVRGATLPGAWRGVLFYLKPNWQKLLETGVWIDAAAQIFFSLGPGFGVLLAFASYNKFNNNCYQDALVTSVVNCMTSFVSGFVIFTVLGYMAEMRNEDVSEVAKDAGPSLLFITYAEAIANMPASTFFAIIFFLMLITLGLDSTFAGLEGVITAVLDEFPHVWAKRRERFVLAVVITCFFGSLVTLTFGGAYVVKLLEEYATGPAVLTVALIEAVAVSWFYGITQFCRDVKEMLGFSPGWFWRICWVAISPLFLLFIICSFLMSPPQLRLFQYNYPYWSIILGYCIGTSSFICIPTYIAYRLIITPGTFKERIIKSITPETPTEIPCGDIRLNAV
Sequence of Sigma intracellular receptor 2 (Homo sapiens) (Q5BJF2 whole entry): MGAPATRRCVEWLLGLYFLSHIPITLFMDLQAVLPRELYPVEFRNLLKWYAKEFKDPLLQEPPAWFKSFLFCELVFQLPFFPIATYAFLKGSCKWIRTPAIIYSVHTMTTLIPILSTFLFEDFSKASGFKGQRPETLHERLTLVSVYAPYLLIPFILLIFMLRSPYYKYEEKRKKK
Sequence of D(1A) dopamine receptor (Homo sapiens) (P21728 whole entry): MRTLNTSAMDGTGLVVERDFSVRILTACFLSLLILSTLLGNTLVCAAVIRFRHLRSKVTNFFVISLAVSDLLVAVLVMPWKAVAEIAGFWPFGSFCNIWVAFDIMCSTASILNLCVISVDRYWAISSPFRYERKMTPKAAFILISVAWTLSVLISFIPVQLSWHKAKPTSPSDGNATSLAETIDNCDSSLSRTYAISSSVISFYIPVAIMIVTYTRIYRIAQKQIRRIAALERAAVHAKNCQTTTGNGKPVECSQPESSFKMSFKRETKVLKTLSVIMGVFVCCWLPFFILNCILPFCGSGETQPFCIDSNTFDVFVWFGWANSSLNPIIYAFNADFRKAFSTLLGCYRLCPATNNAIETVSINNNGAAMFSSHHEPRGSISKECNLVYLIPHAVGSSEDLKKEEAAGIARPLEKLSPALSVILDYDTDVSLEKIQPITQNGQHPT

Usually IC50 stands for the midpoint of a concentration-inhibition curve. As for `Cn1c2cccc(=O)c-2nc2ccccc21` [PYOCYANIN], the inhibition result in assay [1], in [2], in assay [3], in [4], in assay [5] and in assay [6] was “inactive” each time. In addition, the inhibition entry (in assay [7]; in [8]; in [9]; in the assay filed under Rattus norvegicus; in [10]; in assay [11]) was “inactive” each time. This compound also returned an IC50 in the assay on NIH3T3 of 3.66 µg/mL (≈ 17.4 µM).
